Activity calls are given as the source filed them. The calls are words filed in the database; no cut-off is given here.
Key:
[1] = tested on: HEK293; assay: Cytotoxicity against HEK293 cells after 18 hrs by MTT assay; assay type: cell-based; conditions: Homo sapiens, HEK293, 18 h
Procedure, shortened: (§1)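 MTT assay: 1 × 10⁴ cells/well seeded in DMEM with 10% FBS and held 24 h at 37 °C in a CO₂ incubator. Compounds were diluted in culture medium and added alongside a vehicle control. After 18 h of exposure, MTT (5 mg/mL stock) was added and plates were incubated a further 4 h.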

[2] = tested on: MDA-MB-231; assay: Anticancer activity against estrogen-receptor-negative human MDA-MB-231 cells after 18 hrs by MTT assay; assay type: functional, cell-based; conditions: MDA-MB-231, 18 h; procedure, shortened: as §1
[3] = tested on: MCF7; assay: Anticancer activity against estrogen-positive human MCF7 cells after 18 hrs by MTT assay; assay type: functional, cell-based; conditions: MCF7, 18 h; procedure, shortened: as §1
[4] = tested on: A2780 ADR; assay: Reversal of P-gp-mediated multidrug resistance in human 2780AD cells assessed as vincristine accumulation; assay type: cell-based
[5] = tested on: Rattus norvegicus; assay: Antitumor activity against DMBA-induced mammary tumor in Sprague-Dawley rat assessed as tumor regression at 10 mg/kg, po administered for 30 days; assay type: functional, organism-based; parameters: dose 10 mg/kg

SMILES | IC50 [1] | IC50 [2] | IC50 [3] | Activity [4] | Activity [5]
CC(=O)O[C@H]1C(=O)[C@@]2(C)[C@H]([C@H](OC(=O)c3ccccc3)[C@]3(O)C[C@H](OC(=O)[C@H](O)[C@@H](NC(=O)c4ccccc4)c4ccccc4)C(C)=C1C3(C)C)[C@]1(OC(C)=O)CO[C@@H]1C[C@@H]2O [PACLITAXEL] | 43 µM | – | – | – | –
C=C1[C@@H](OC(=O)CCc2cccnc2)C[C@H](OC(C)=O)[C@]2(C)[C@@H]1C[C@@H]1C[C@H](OC(C)=O)C(C)=C([C@@H](OC(C)=O)[C@@H]2OC(C)=O)C1(C)C | > 50 µM | > 50 µM | 39 µM | – | –
C=C1[C@@H](OC(=O)Cc2ccccn2)C[C@H](OC(C)=O)[C@]2(C)[C@@H]1C[C@@H]1C[C@H](OC(C)=O)C(C)=C([C@@H](OC(C)=O)[C@@H]2OC(C)=O)C1(C)C | > 50 µM | > 50 µM | 28 µM | – | –
C=C1[C@@H](OC(=O)/C=C/c2cccnc2)C[C@H](OC(C)=O)[C@]2(C)[C@@H]1C[C@@H]1C[C@H](OC(C)=O)C(C)=C([C@@H](OC(C)=O)[C@@H]2OC(C)=O)C1(C)C | > 50 µM | > 50 µM | 34 µM | – | –
C=C1[C@@H](OC(=O)[C@@H](O)[C@H](O)c2ccccc2)C[C@H](OC(C)=O)[C@]2(C)[C@@H]1C[C@@H]1C[C@H](OC(C)=O)C(C)=C([C@@H](OC(C)=O)[C@@H]2OC(C)=O)C1(C)C | > 50 µM | 13 µM | > 50 µM | – | –
C=C1[C@@H](OC(=O)c2cccnc2)C[C@H](OC(C)=O)[C@]2(C)[C@@H]1C[C@@H]1C[C@H](OC(C)=O)C(C)=C([C@@H](OC(C)=O)[C@@H]2OC(C)=O)C1(C)C | > 50 µM | > 50 µM | > 50 µM | – | –
COc1ccc(CCN(C)CCCC(C#N)(c2ccc(OC)c(OC)c2)C(C)C)cc1OC (stereo not given) | – | – | – | 254% | –
C=C1[C@@H](OC(=O)CCc2ccccc2)C[C@H](OC(C)=O)[C@]2(C)[C@@H]1C[C@@H]1C[C@H](OC(C)=O)C(C)=C([C@@H](OC(C)=O)[C@@H]2OC(C)=O)C1(C)C | 10 µM | 20 µM | 15 µM | – | –
CC/C(=C(\c1ccccc1)c1ccc(OCCN(C)C)cc1)c1ccccc1 [TAMOXIFEN] | – | 24 µM | 12 µM | – | –
C=C1[C@H]2C[C@@H]3C[C@H](OC(C)=O)C(C)=C([C@@H](OC(C)=O)[C@H](OC(C)=O)[C@]2(C)[C@@H](OC(C)=O)C[C@@H]1O)C3(C)C | > 50 µM | > 50 µM | > 50 µM | – | –
C=C1[C@@H](OC(=O)/C=C/c2ccccc2)C[C@H](OC(C)=O)[C@]2(C)[C@@H]1C[C@@H]1C[C@H](OC(C)=O)C(C)=C([C@@H](OC(C)=O)[C@@H]2OC(C)=O)C1(C)C | > 50 µM | 10 µM | 20 µM | 266% | Active

Source: ChEMBL document CHEMBL1154045, “In vitro and in vivo anticancer activity of 2-deacetoxytaxinine J and synthesis of novel taxoids and their in vitro anticancer activity” (Eur J Med Chem, 2009)
